Measured values as given in ChEMBL document CHEMBL1124821, “Design of an antithrombotic-antihypertensive agent (Wy 27569). Synthesis and evaluation of a series of 2-heteroaryl-substituted dihydropyridines” (J Med Chem, 1990).
Several values for one entry are separate records, joined by “and”; a condition that tells them apart may be missing. Equal entries are not always repeated.

Assays:
[1] = system: Rattus norvegicus; assay: The compound was tested for reducing blood pressure in rats after 6 hours of 0.03 mmol/kg oral administration; assay type: functional
In short: (§1)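 Female SHR (250–300 g) kept in 37 °C constant-temperature housing; systolic pressure measured by tail-cuff with a pneumatic pulse transducer. Rats below 155 mmHg discarded. Groups of four given a single oral dose in 0.5% (hydroxypropyl)methylcellulose–0.9% saline (10 mL/kg) or vehicle alone; pressure recorded before dosing and at 2, 6 and 24 h. Analysed by analysis of variance.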

[2] = system: Rattus norvegicus; assay: Reduction in blood pressure of rats, 2 hr after 0.03 mmol/kg p.o. administration; assay type: functional; in short: as §1
[3] = biological target: Thromboxane-A synthase (Oryctolagus cuniculus); assay: Inhibition of Thromboxane A2 synthase in rabbit platelets in vitro
[4] = organism: Homo sapiens; assay: The compound was tested for effects of compound on TXB2 production at molar concentration of 10e-6 in human platelet rich plasma; assay type: functional
[5] = organism: Homo sapiens; assay: The compound was tested for effects of compound on TXB2 production at different molar concentration of 10e-4 in human platelet rich plasma; assay type: functional
[6] = system: Rattus norvegicus; assay: The compound was tested for plasma levels of TXB2 in rats after 2 hr following dose 0.3(mg/kg) in oral administration; assay type: functional, organism-based
In short: (§2)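 Female normotensive rats killed by CO₂ asphyxiation 2 h after oral dosing with compound or vehicle (n = 10–13 per group). Blood taken from the posterior vena cava with 1% EDTA, centrifuged at once (10000g, 10 min), and plasma stored at –30 °C. TXB₂ and 6-KPGF1α measured by radioimmunoassay, in pg/mL, mean ± SEM. p < 0.05 versus controls taken as significant.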

[7] = system: Rattus norvegicus; assay: The compound was tested for plasma levels of TXB2 in rats after 2 hr following dose 3(mg/kg) in oral administration (P<0.05); assay type: functional, organism-based; in short: as §2
[8] = system: Rattus norvegicus; assay: The compound was tested for reducing blood pressure in rats after 2 hours of 0.03 mmol/kg oral administration; assay type: functional; in short: as §1
[9] = system: Rattus norvegicus; assay: The compound was tested for plasma levels of 6-KPGF1alpha in rats after 2 hr following dose 10(mg/kg) in oral administration.; assay type: functional, organism-based; in short: as §2
[10] = organism: Homo sapiens; assay: The compound was tested for effects of compound on TXB2 production at molar concentration of 10e-5 in human platelet rich plasma; assay type: functional
[11] = system: Rattus norvegicus; assay: The compound was tested for plasma levels of 6-KPGF1alpha in rats after 2 hr following dose 3(mg/kg) in oral administration; assay type: functional, organism-based; in short: as §2
[12] = system: Rattus norvegicus; assay: The compound was tested for plasma levels of TXB2 in rats after 2 hr following dose 10(mg/kg) in oral administration; assay type: functional, organism-based; in short: as §2
[13] = organism: Homo sapiens; assay: The compound was tested for effects of compound on 6-KPGF1alpha production at molar concentration of 10e-7 in human platelet rich plasma; assay type: functional
[14] = system: Rattus norvegicus; assay: The compound was tested for reducing blood pressure in rats after 2 hours of 0.003 mmol/kg oral administration; assay type: functional; in short: as §1
[15] = organism: Homo sapiens; assay: The compound was tested for effects of compound on TXB2 production at molar concentration of 10e-7 in human platelet rich plasma; assay type: functional
[16] = organism: Homo sapiens; assay: The compound was tested for effects of compound on TXB2 production at different molar concentration of 10e-3 in human platelet rich plasma; assay type: functional
[17] = organism: Homo sapiens; assay: The compound was tested for effects of compound on 6-KPGF1alpha production at molar concentration of 10e-5 in human platelet rich plasma; assay type: functional
[18] = system: Rattus norvegicus; assay: The compound was tested for plasma levels of 6-KPGF1alpha in rats after 2 hr following dose 0.3(mg/kg) in oral administration; assay type: functional, organism-based; in short: as §2
[19] = system: Rattus norvegicus; assay: The compound was tested for plasma levels of TXB2 in rats after 2 hr following dose 1(mg/kg) in oral administration; assay type: functional, organism-based; in short: as §2
[20] = organism: Homo sapiens; assay: The compound was tested for effects of compound on 6-KPGF1alpha production at molar concentration of 10e-3 in human platelet rich plasma; assay type: functional
[21] = organism: Homo sapiens; assay: The compound was tested for effects of compound on 6-KPGF1alpha production at molar concentration of 10e-4 in human platelet rich plasma; assay type: functional
[22] = organism: Homo sapiens; assay: The compound was tested for effects of compound on 6-KPGF1alpha production at molar concentration of 10e-6 in human platelet rich plasma; assay type: functional
[23] = organism: Homo sapiens; assay: The compound was tested for effects of compound on TXB2 production at molar concentration of 10e-3 in human platelet rich plasma; assay type: functional
[24] = system: Rattus norvegicus; assay: The compound was tested for plasma levels of TXB2 in rats after 2 hr following dose 3(mg/kg) in oral administration.; assay type: functional, organism-based; in short: as §2
[25] = organism: Homo sapiens; assay: The compound was tested for effects of compound on TXB2 production at molar concentration of 10e-4 in human platelet rich plasma; assay type: functional
[26] = system: Rattus norvegicus; assay: The compound was tested for plasma levels of TXB2 in rats after 2 hr following dose 10(mg/kg) in oral administration.; assay type: functional, organism-based; in short: as §2
[27] = system: Rattus norvegicus; assay: The compound was tested for plasma levels of TXB2 in rats after 2 hr following dose 3(mg/kg) in oral administration. (p<0.05); assay type: functional, organism-based; in short: as §2
[28] = system: Rattus norvegicus; assay: The compound was tested for reducing blood pressure in rats after 6 hours of 0.03 mmol/kg oral administration.; assay type: functional; in short: as §1
[29] = organism: Homo sapiens; assay: The compound was tested for effects of compound on TXB2 production at different molar concentration of 10e-5 in human platelet rich plasma; assay type: functional
[30] = organism: Homo sapiens; assay: The compound was tested for effects of compound on TXB2 production at different molar concentration of 10e-6 in human platelet rich plasma; assay type: functional
[31] = organism: Homo sapiens; assay: The compound was tested for effects of compound on TXB2 production at different molar concentration of 10e-7 in human platelet rich plasma; assay type: functional
[32] = system: Rattus norvegicus; assay: The compound was tested for plasma levels of 6-KPGF1alpha in rats after 2 hr following dose 3(mg/kg) in oral administration. (p<0.05); assay type: functional, organism-based; in short: as §2
[33] = system: Rattus norvegicus; assay: The compound was tested for reducing blood pressure in rats after 2 hours of 0.003 mmol/kg oral administration.; assay type: functional; in short: as §1
[34] = system: Rattus norvegicus; assay: The compound was tested for reducing blood pressure in rats after 6 hours of 0.003 mmol/kg oral administration.; assay type: functional; in short: as §1

CCO/C(O)=C1\C(COCCn2ccnc2)=NC(C)=C(C(=O)OC)C1c1cccc([N+](=O)[O-])c1.Cl (stereo unspecified)
Decrease in blood pressure [1]: 42%
Decrease in blood pressure [2]: 56%

CCOC(=O)C1=C(C)N=C(CCn2ccnc2)/C(=C(/O)OCC)C1c1ccccc1[N+](=O)[O-].O=C(O)/C=C\C(=O)O (stereo unspecified)
Decrease in blood pressure [2]: 44%
IC50 [3]: 2.3 µM

CCO/C(O)=C1\C(Cn2ccnc2)=NC(C)=C(C(=O)OC)C1c1cccc([N+](=O)[O-])c1.Cl (stereo unspecified)
Production [4]: 67%
Production [5]: 10%
Plasma level [6]: 484 pg/mL
Plasma level [7]: 330 pg/mL
Decrease in blood pressure [8]: 51%
Plasma level [9]: 94 pg/mL
Production [10]: 43%
Plasma level [11]: 68 pg/mL
Plasma level [12]: 280 pg/mL
Decrease in blood pressure [1]: 38% and 28%
Production [13]: 100%
Decrease in blood pressure [14]: 34%
Production [15]: 92%
Production [16]: 0%
Production [17]: 119%
Plasma level [18]: 22 pg/mL
Plasma level [19]: 402 pg/mL
Production [20]: 460%
Production [21]: 431%
Production [22]: 112%

CCOC(=O)C1=C(COc2cccnc2)NC(C)=C(C(=O)OC)C1c1cccc([N+](=O)[O-])c1.Cl (stereo unspecified)
Decrease in blood pressure [2]: 40%

O=C(O)c1ccc(OCCn2ccnc2)cc1 [DAZOXIBEN]
Production [4]: 69%
Production [10]: 21%
Production [23]: 2%
Production [13]: 115%
Plasma level [24]: 384 pg/mL
Production [15]: 97.5%
Production [25]: 5%
Production [17]: 603%
Plasma level [26]: 270 pg/mL and 202 pg/mL
Production [20]: 345%
Production [21]: 460%
Production [22]: 463%
Plasma level [27]: 384 pg/mL

COC(=O)C1=C(C)N=C(Cn2ccnc2)/C(=C(/O)OC)C1c1cccc([N+](=O)[O-])c1.Cl (stereo unspecified)
Decrease in blood pressure [28]: 27%
Decrease in blood pressure [2]: 42%

CCOC(=O)C1=C(C)NC(C)=C(C(=O)OC)C1c1cccc([N+](=O)[O-])c1 (stereo unspecified) [NITRENDIPINE]
Production [29]: 81%
Production [5]: 40%
Production [30]: 84%
Plasma concentration [9]: 60 pg/mL
Production [13]: 112%
Plasma concentration [24]: 564 pg/mL
Production [16]: 35%
Production [31]: 87%
Production [17]: 136%
Plasma concentration [26]: 562 pg/mL
Plasma concentration [32]: 62 pg/mL
Production [20]: 96%
Decrease in blood pressure [2]: 33%
Production [21]: 121%
Production [22]: 113%

CCO/C(O)=C1\C(Cn2ccnc2)=NC(C)=C(C(=O)OC)C1c1ccccc1OC(F)F (stereo unspecified)
Decrease in blood pressure [2]: 55% and 48%

CCO/C(O)=C1\C(Cn2ccnc2)=NC(Cn2ccnc2)=C(C(=O)OC)C1c1cccc([N+](=O)[O-])c1 (stereo unspecified)
IC50 [3]: 0.6 µM

CCOC(=O)C1=C(C)N=C(Cn2ccnc2)/C(=C(/O)OCC)C1c1cccc([N+](=O)[O-])c1.Cl (stereo unspecified)
Decrease in blood pressure [28]: 13%
Decrease in blood pressure [2]: 47%

CCO/C(O)=C1\C(Cn2ccnc2)=NC(C)=C(C(=O)OC)C1c1cccc(C(F)(F)F)c1Cl (stereo unspecified)
Decrease in blood pressure [28]: 52%
Decrease in blood pressure [33]: 16%
Decrease in blood pressure [2]: 60%

CCO/C(O)=C1\C(C)=NC(Cn2ccnc2)=C(C(=O)OC)C1c1cccc([N+](=O)[O-])c1 (stereo unspecified)
IC50 [3]: 2.2 µM

Br.CCO/C(O)=C1\C(Cn2ccnc2)=NC(C)=C(C(=O)OC)C1c1c(F)cccc1Cl (stereo unspecified)
Decrease in blood pressure [2]: 48% and 35%
IC50 [3]: 19.5 µM

CCO/C(O)=C1\C(COCc2cccnc2)=NC(C)=C(C(=O)OC)C1c1cccc([N+](=O)[O-])c1.Cl (stereo unspecified)
Decrease in blood pressure [2]: 18%

CCO/C(O)=C1\C(C)=NC(Cn2ccnc2)=C(C(=O)OC)C1c1ccccc1OC(F)F (stereo unspecified)
Decrease in blood pressure [28]: 31%
Decrease in blood pressure [2]: 48%
IC50 [3]: 25 µM

CCO/C(O)=C1\C(Cn2ccnc2)=NC(C)=C(C(=O)OC(C)C)C1c1cccc([N+](=O)[O-])c1.Cl (stereo unspecified)
Decrease in blood pressure [28]: 19%
Decrease in blood pressure [2]: 21%

CCO/C(O)=C1\C(Cn2ccnc2)=NC(C)=C(C(=O)OC)C1c1ccccc1Cl (stereo unspecified)
Decrease in blood pressure [28]: 15%
Decrease in blood pressure [2]: 31%
IC50 [3]: 0.5 µM

CCOC(=O)C1=C(CCn2ccnc2)N=C(CCn2ccnc2)/C(=C(/O)OCC)C1c1cccc([N+](=O)[O-])c1 (stereo unspecified)
IC50 [3]: 5.3 µM

CCO/C(O)=C1\C(COCCc2cccnc2)=NC(C)=C(C(=O)OC)C1c1cccc([N+](=O)[O-])c1.Cl (stereo unspecified)
Decrease in blood pressure [2]: 40%

CCO/C(O)=C1\C(Cn2ccnc2)=NC(C)=C(C(=O)OC)C1c1ccccc1[N+](=O)[O-] (stereo unspecified)
Decrease in blood pressure [28]: 56%
Decrease in blood pressure [33]: 44%
Decrease in blood pressure [34]: 14%
Decrease in blood pressure [2]: 59%

CCO/C(O)=C1\C(C)=NC(Cn2ccnc2)=C(C(=O)OC)C1c1cccc(C(F)(F)F)c1Cl (stereo unspecified)
Decrease in blood pressure [2]: 16%
IC50 [3]: 125 µM

CCO/C(O)=C1\C(Cn2ccnc2)=NC(C)=C(C(=O)OC)C1c1cccc(Cl)c1Cl (stereo unspecified)
Decrease in blood pressure [28]: 49%
Decrease in blood pressure [33]: 40%
Decrease in blood pressure [34]: 20%
Decrease in blood pressure [2]: 54%
